Compound activity from PubChem BioAssay.
SKN-1 block = suppressors of acrylamide-induced Pgst-4::GFP reporter in worms, primary screen, SKN-1 inhibitor project, whole organism, uHTS, GFP/RFP fluorescence ratio, strain VP596; C. elegans VP596 Pgst-4::GFP/RFP ratio, 24 h; inhibition, % at 21.8 µM; 0.49% of 360,000 active;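 active = interference check ratio from 0.5 to 1.5 plus GFP to RFP signal ratio inhibition reaching or exceeding a fixed threshold, cut at about 30% in these data, passing the limit was not always enough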
GRK2 inh = compounds blocking aptamer binding on GRK2 – biochemical, human GRK2, bead flow cytometry, HTS, primary screen. Beta-adrenergic receptor kinase 1 (Homo sapiens), P25098. FAM-aptamer displacement from GRK2. inhibition of aptamer binding, % at 10 µM. 0.59% of 330,000 active. AID 488847, 2010;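 active = inhibition of aptamer binding above 40%, roughly 3 SD of noise, on plates passing a quality check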;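 note: median bead fluorescence of bound FAM aptamer so fluorescent compounds give negative values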
Target sequence (P25098 whole entry, looked up): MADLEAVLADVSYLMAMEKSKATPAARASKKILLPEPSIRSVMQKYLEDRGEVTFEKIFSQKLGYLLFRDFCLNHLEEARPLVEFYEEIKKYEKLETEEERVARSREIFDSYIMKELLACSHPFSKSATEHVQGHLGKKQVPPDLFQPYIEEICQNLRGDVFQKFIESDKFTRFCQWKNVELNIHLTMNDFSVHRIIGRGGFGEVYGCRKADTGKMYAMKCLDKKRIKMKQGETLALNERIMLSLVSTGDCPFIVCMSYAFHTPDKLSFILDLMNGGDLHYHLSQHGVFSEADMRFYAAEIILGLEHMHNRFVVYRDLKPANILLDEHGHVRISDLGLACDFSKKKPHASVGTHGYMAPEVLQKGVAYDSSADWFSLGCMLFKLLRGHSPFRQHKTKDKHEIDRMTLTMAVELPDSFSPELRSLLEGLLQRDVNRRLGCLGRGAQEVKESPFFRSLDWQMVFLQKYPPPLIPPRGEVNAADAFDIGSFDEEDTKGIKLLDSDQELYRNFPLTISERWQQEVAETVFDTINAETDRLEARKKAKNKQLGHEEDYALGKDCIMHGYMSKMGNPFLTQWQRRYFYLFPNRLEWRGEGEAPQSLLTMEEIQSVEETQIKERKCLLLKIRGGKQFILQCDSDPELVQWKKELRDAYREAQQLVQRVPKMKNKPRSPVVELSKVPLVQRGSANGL
T cell modulator = modulators of CD8 T cell-vesicle binding, primary screen, mouse 2C CD8+ T cells, flow cytometry; 2C CD8+ T cell-vesicle binding; active compounds read low; response (vesicle binding), % at 7 µM; 0.068% of 330,000 active; AID 2052, 2009;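 active = response, share of CD8 T cells binding vesicles, and their 90th percentile fluorescence all below set limits, cut at about 80% in these data, passing the limit was not always enough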;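 note: values below 100% mean blocked vesicle binding to the CD8+ T cells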
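Test system: purified 2C TCR transgenic mouse naive CD8+ T cells. Probe or stimulus: QL9-peptide-loaded Drosophila micro-vesicles bearing Ld, ICAM-1 and B7-1. Incubation: binding step 1.5 h, 37 °C, antibody labelling 20 min, ice. Measured by: flow cytometry of vesicle-bound cells.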
Rin1-Abl PPI inh = inhibitors of Rin1-Abl protein binding, primary screen, biochemical, TR-FRET | Tyrosine-protein kinase ABL1 (Homo sapiens) + Ras and Rab interactor 1 (Homo sapiens), … | inhibition, % at 7.35 µM | 0.4% of 360,000 active | AID 588664, 2011; in the data active = inhibition above about 5%, passing the limit was not always enough
Myeloid diff MLP = induction of myeloid progenitor differentiation, primary screen, cell-based, flow cytometry, MLPCN library | ER-HoxA9 myeloid progenitors, lysozyme-GFP differentiation | calls only at 10 µM | 1% of 360,000 active;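 active = normalized GFP-positive differentiation at or above the plate's own cutoff, the solvent-only control mean plus 3 SD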;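 note: cells exposed to compound for four days before flow analysis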
Rce1 inh = yeast Rce1p protease inhibitors, primary screen, biochemical, fluorescence, cell-free homogeneous; CAAX prenyl protease 2 (Saccharomyces cerevisiae (strain ATCC 204508 / S288c)), Q03530; yeast membranes, quenched prenylated peptide cleavage fluorescence; calls only; 0.27% of 290,000 active; AID 2563, 2010;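 active = fall in fluorescence gain of 50% or more versus controls, with final raw signal at or below 3038400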;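 note: plate controls were neutral control wells for no effect and wells lacking membranes for full effect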
Rin1-Abl confirm = Rin1-Abl binding inhibitor retest, confirmation, biochemical, TR-FRET | shares compounds with Rin1-Abl PPI inh | inhibition, % at 7.35 µM | 49% of 1,300 active | purified proteins | AID 602124, 2011
GFP quencher = GFP fluorescence inhibitors and quenchers, artefact control for Rin1-Abl interaction inhibitor project, biochemical. inhibitors/quenchers counterscreen. 8.5% of 1,300 active. AID 602125, 2011. inhibition, % at 6.75 µM. shares compounds with Rin1-Abl PPI inh;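 note: ABL1-eGFP fusion protein alone without its partner RIN1-SBP; 0% = protein with vehicle and 100% = wells lacking protein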
GFP quench dose = GFP fluorescence inhibitors and quenchers, dose response, artefact control for Rin1-Abl interaction inhibitor project, biochemical; 230 tested, under 10 active; shares compounds with Rin1-Abl PPI inh; IC50, µM; AID 602182, 2012; GFP fluorescence interference/quenching counterscreen; call rule not given here;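 note: ABL1-eGFP fusion protein alone without its RIN1 binding partner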
The depositor's hits bear a star; i = inactive; ? = inconclusive; . = no result given. In the library only some 2.6% were active in any assay of this set; here they are far more common. Cut-off read from the data, not from the text of the source, unless noted: active = inhibition above about 6.5%; inactive = the rest.

SMILES	SKN-1 block	GRK2 inh	T cell modulator	Rin1-Abl PPI inh	Myeloid diff MLP	Rce1 inh	Rin1-Abl confirm	GFP quencher	others
CCc1ccc(-c2ccc(SCC(=O)Nc3nnc(C)s3)nn2)cc1	5	1	582	-5	i	i	.	.
COc1ccc(OC)c(C(=O)N2CCC(CCC(=O)NC3CC3)CC2)c1	8	0	346	-1	i	i	.	.
COc1cc(OC)cc(-c2oc(=O)c3cc(OC)c(OC)cc3c2C#CCCO)c1	10	3	432	29*	i	.	76*	-1
O=C(Nc1ccc(F)c(F)c1)C1CCN(S(=O)(=O)c2cccs2)CC1	18	0	303	0	i	.	.	.
CN(C)c1ncnc2c1ncn2[C@H]1CN(Cc2ccc(-c3ccccc3)cc2)C[C@@H](CO)O1	4	.	.	20*	i	.	15*	-2
CC1CC=CCC1(CO)CO (centres undefined)	-14	.	.	1	i	.	.	.
CCOC(=O)c1c(C)[nH]c(C)c1C(=O)COC(=O)c1cc(OC)c(OC)cc1OC	11	3	.	0	i	i	.	.
O=C(Cc1ccc(NC(=O)C2CCN(C(=O)C3CC3)CC2)cc1)Nc1ccc(C(=O)N2CCOCC2)cc1	-9	.	.	8.9*	i	.	9.7*	-2
CN(Cc1cccc(Cl)c1)C(=O)C1CSC2(C)CCC(=O)N12 (centres undefined)	4	0	254	0	i	i	.	.
O=C(/C=C1\OCc2ccccc21)OCc1ccccc1	15	.	.	.	i	.	.	.
CSc1nc2sc3c(c2c(=O)[nH]1)CCC3	5	0	253	5.8*	i	i	-3	-1
CCN(CC(=O)NC1CCS(=O)(=O)C1)C(=O)c1ccc(OC)c([N+](=O)[O-])c1 (centres undefined)	0	0	462	-1	?	.	.	.
CC(C)c1ccc(NC(=O)CSc2nnc(CN3CCOCC3)n2C)cc1	4	1	198	18*	i	i	26*	1	GFP quench dose=>67
O=C1Cc2cccc(=O)c(O)c2C(=O)O1	1	.	.	8.2*	i	.	9.6*	5
Cc1ccc(Nc2nc(N/N=C\c3ccc4c(c3)OCO4)nc(N3CCOCC3)n2)cc1	-5	0	719	5	i	.	.	.
Cc1ccc(C(=O)N2CC(C)CC(C)C2)cc1NC1=NC2CS(=O)(=O)CC2S1 (centres undefined)	3	1	630	22*	i	i	26*	0	GFP quench dose=>68
NC(=O)CC(NC(=O)Cc1cccc2ccccc12)c1ccc(N2CCCCCC2)c([N+](=O)[O-])c1 (centres undefined)	7	0	347	1	i	i	.	.
O=C(CCCSc1nc2ccccc2[nH]1)N1CCN(c2ccccc2)CC1	-3	0	837	7.0*	i	i	7.1*	2
COc1cccc(CC(=O)Nc2ccc(S(=O)(=O)N3CCCCC3)cc2)c1	-6	0	490	8.9*	i	.	5	0
O=C(CN1C(=O)NC2(CCCC2)C1=O)Nc1cc(Cl)ccc1Oc1ccccc1	21	0	492	3	i	.	.	.
O=c1c2cc(O)c(O)cc2oc2cc(O)c(C3OC(CO)C(O)C(O)C3O)c(O)c12 (centres undefined)	-11	0	284	29*	i	i	30*	8.4*
CC(C)OC(=O)c1cc(C(=O)c2cc(Br)ccc2O)coc1=N	-8	1	264	-2	i	i	.	.
Oc1ccc(/C=N/N=C(c2ccccc2)c2ccccc2)c(O)c1O	10	2	644	21*	i	.	41*	16*
CC(C)NC(=O)C1(C)CSCC(=O)N1C1CCN(Cc2ccccc2)CC1 (centres undefined)	-3	.	.	.	i	.	.	.
COc1ccc(NC(=O)CNC(=O)Cc2cccc3ccccc23)c(OC)c1	7	1	744	-1	i	i	.	.
SMILES	SKN-1 block	GRK2 inh	T cell modulator	Rin1-Abl PPI inh	Myeloid diff MLP	Rce1 inh	Rin1-Abl confirm	GFP quencher	others
COc1cc2c(C(=O)N3CCN(c4cccc(Cl)c4)CC3)cn(C)c(=O)c2cc1OC	17	1	402	17*	i	i	32*	-3	GFP quench dose=>68
CC(NC(=O)c1cc2c(=O)n(C)c3ccccc3c2n1C)c1ccc2c(c1)OCCO2 (centres undefined)	10	0	262	7.6*	?	i	11*	-2
COc1ccc(CN(C)CCCn2ccc(NC(=O)OCc3ccccc3)nc2=O)cc1OC	11	.	.	15*	i	.	22*	-3	GFP quench dose=>68
CN=c1scc(-c2ccccc2F)n1/N=C/c1ccc(O)c(O)c1O	0	.	.	6.3*	i	i	8.8*	6.7*
CSc1ccccc1NC(=O)CO/N=C(\C)c1cc2ccccc2o1	2	1	468	3	i	i	.	.
CC1(C)Cc2nc3sc4c(=O)[nH]cnc4c3cc2CS1	-15	3	199	45*	i	i	41*	0	GFP quench dose=>68
CC(C)N(C)c1ncnc2c1ncn2[C@H]1CN(Cc2ccccc2)C[C@@H](CO)O1	1	.	.	3	i	.	.	.
CCN(CC)c1ccc(S(=O)(=O)N2CCOCC2)cc1NC(=O)C1CC1	3	3	157	9.4*	i	.	-2	-1
O=C1/C(=C\c2ccc([N+](=O)[O-])cc2)CCc2ccccc21	5	0	184	18*	i	.	-1	-1
O=[N+]([O-])c1cc(CN(CCO)CCO)ccc1O	-15	6	231	-4	i	i	.	.
